ChEMBL document CHEMBL4130628, “Identification and Pharmacological Profile of an Indane Based Series of Ghrelin Receptor Full Agonists” (J Med Chem, 2018)
Active and inactive are the calls of the source. No cut-off for these calls is given here.

Molecular target: T1, Growth hormone secretagogue receptor type 1 (Homo sapiens, UniProt Q92847)
Test: Displacement of human [125I]-ghrelin from GHS-R1a (unknown origin) expressed in HEK293 cell membranes after 1 hr by radioligand binding assay
Details: hek293

T1 sequence (Q92847 whole entry): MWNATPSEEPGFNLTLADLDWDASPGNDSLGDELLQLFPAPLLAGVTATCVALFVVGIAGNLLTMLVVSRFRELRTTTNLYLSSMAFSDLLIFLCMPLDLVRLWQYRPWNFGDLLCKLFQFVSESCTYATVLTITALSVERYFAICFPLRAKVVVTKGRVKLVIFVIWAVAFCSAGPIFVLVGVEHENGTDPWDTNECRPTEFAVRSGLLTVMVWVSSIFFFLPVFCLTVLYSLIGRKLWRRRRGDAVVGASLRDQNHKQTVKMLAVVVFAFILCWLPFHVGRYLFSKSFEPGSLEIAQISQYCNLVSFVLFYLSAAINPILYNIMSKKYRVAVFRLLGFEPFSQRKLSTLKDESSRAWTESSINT

Structure (SMILES) | pIC50
CN1CCCO[C@@H](C(=O)N[C@H]2c3ccccc3C[C@@H]2NC(=O)c2ccc3c(ccn3C)c2)C1 | < 6

Same assay, conditions: read-out: IC50

Structure (SMILES) | IC50 [nM]
CN1CCC[C@H]1CC(=O)N[C@H]1c2ccccc2C[C@@H]1NC(=O)c1ccc2c(ccn2C)c1 | 29
Nc1ccncc1C(=O)N[C@H]1c2ccccc2C[C@@H]1NC(=O)c1cc2ccccc2[nH]1 | 49
CN(C)CCNC(=O)[C@@H]1c2ccccc2C[C@H]1NC(=O)c1cc2ccccc2[nH]1 | 560
Cc1ccc2[nH]c(C(=O)N[C@@H]3Cc4ccccc4[C@H]3NC(=O)CCN(C)C)cc2c1 | 930
Cc1ccc2[nH]c(C(=O)N[C@H]3Cc4ccccc4[C@H]3NC(=O)CCN(C)C)cc2c1 | 69
CN1CCC[C@@H]1CC(=O)N[C@H]1c2ccccc2C[C@@H]1NC(=O)c1ccc2c(ccn2C)c1 | 184
Nc1ccncc1C(=O)N[C@H]1c2ccccc2C[C@@H]1NC(=O)c1nc2cc(F)c(F)cc2[nH]1 | 89
CN1CC[C@H](C(=O)N[C@H]2c3ccccc3C[C@@H]2NC(=O)c2ccc3c(ccn3C)c2)C1 | 343
CN1N=C2CCN(C(=O)[C@@H](COCc3ccccc3)NC(=O)C(C)(C)N)C[C@@]2(Cc2ccccc2)C1=O [CAPROMORELIN] | 22
CN1CC[C@@H](C(=O)N[C@H]2c3ccccc3C[C@@H]2NC(=O)c2ccc3c(ccn3C)c2)C1 | 288
CN1CCCO[C@H](C(=O)N[C@H]2c3ccccc3C[C@@H]2NC(=O)c2ccc3c(ccn3C)c2)C1 | 71
CN1CCCCC(C(=O)N[C@H]2c3ccccc3C[C@@H]2NC(=O)c2ccc3c(ccn3C)c2)C1 (stereo in doubt; 27) | 107
Cc1ccc2[nH]c(C(=O)N[C@H]3Cc4ccccc4[C@@H]3NC(=O)[C@@H]3CN(C)CCO3)cc2c1 | 14
O=C(N[C@H]1Cc2ccccc2[C@@H]1NC(=O)[C@H]1CCNC1)c1cc2cc(F)ccc2[nH]1 | 189
Cc1ccc2[nH]c(C(=O)N[C@@H]3Cc4ccccc4[C@@H]3NC(=O)CCN(C)C)cc2c1 | 1260
N#Cc1ccc2[nH]c(C(=O)N[C@H]3Cc4ccccc4[C@@H]3NC(=O)c3cnccc3N)cc2c1 | 187
Cn1c(C(=O)N[C@H]2Cc3ccccc3[C@@H]2NC(=O)c2cnccc2N)cc2ccccc21 | 246
Nc1ccncc1C(=O)N[C@H]1c2ccccc2C[C@@H]1NC(=O)c1cc2c(F)cc(F)cc2[nH]1 | 14
CN1CCCO[C@@H](C(=O)N[C@H]2c3ccccc3C[C@@H]2NC(=O)c2ccc3c(ccn3C)c2)C1 | > 1000

Molecular target: T1, Growth hormone secretagogue receptor type 1
Test: Agonist activity at human GHS receptor assessed as intracellular myo-IP1 secretion after 90 mins by HTRF analysis
Format: functional, cell-based
Details: read-out: EC50

Structure (SMILES) | EC50 [nM]
CN1CCC[C@H]1CC(=O)N[C@H]1c2ccccc2C[C@@H]1NC(=O)c1ccc2c(ccn2C)c1 | 19
Nc1ccncc1C(=O)N[C@H]1c2ccccc2C[C@@H]1NC(=O)c1cc2ccccc2[nH]1 | 25
CN(C)CCNC(=O)[C@@H]1c2ccccc2C[C@H]1NC(=O)c1cc2ccccc2[nH]1 | 630
Cc1ccc2[nH]c(C(=O)N[C@@H]3Cc4ccccc4[C@H]3NC(=O)CCN(C)C)cc2c1 | 226
Cc1ccc2[nH]c(C(=O)N[C@H]3Cc4ccccc4[C@H]3NC(=O)CCN(C)C)cc2c1 | 100
CN1CCC[C@@H]1CC(=O)N[C@H]1c2ccccc2C[C@@H]1NC(=O)c1ccc2c(ccn2C)c1 | > 740
Nc1ccncc1C(=O)N[C@H]1c2ccccc2C[C@@H]1NC(=O)c1nc2cc(F)c(F)cc2[nH]1 | 23
CN1CC[C@H](C(=O)N[C@H]2c3ccccc3C[C@@H]2NC(=O)c2ccc3c(ccn3C)c2)C1 | 250
CN1N=C2CCN(C(=O)[C@@H](COCc3ccccc3)NC(=O)C(C)(C)N)C[C@@]2(Cc2ccccc2)C1=O [CAPROMORELIN] | 0.9
CN1CC[C@@H](C(=O)N[C@H]2c3ccccc3C[C@@H]2NC(=O)c2ccc3c(ccn3C)c2)C1 | 129
CN1CCCO[C@H](C(=O)N[C@H]2c3ccccc3C[C@@H]2NC(=O)c2ccc3c(ccn3C)c2)C1 | 10
CN1CCCCC(C(=O)N[C@H]2c3ccccc3C[C@@H]2NC(=O)c2ccc3c(ccn3C)c2)C1 (stereo in doubt; 27) | 36
Cc1ccc2[nH]c(C(=O)N[C@H]3Cc4ccccc4[C@@H]3NC(=O)[C@@H]3CN(C)CCO3)cc2c1 | 1.4
O=C(N[C@H]1Cc2ccccc2[C@@H]1NC(=O)[C@H]1CCNC1)c1cc2cc(F)ccc2[nH]1 | 47
Cc1ccc2[nH]c(C(=O)N[C@@H]3Cc4ccccc4[C@@H]3NC(=O)CCN(C)C)cc2c1 | 1500
N#Cc1ccc2[nH]c(C(=O)N[C@H]3Cc4ccccc4[C@@H]3NC(=O)c3cnccc3N)cc2c1 | 44
Cn1c(C(=O)N[C@H]2Cc3ccccc3[C@@H]2NC(=O)c2cnccc2N)cc2ccccc21 | 15
Nc1ccncc1C(=O)N[C@H]1c2ccccc2C[C@@H]1NC(=O)c1cc2c(F)cc(F)cc2[nH]1 | 3
CN1CCCO[C@@H](C(=O)N[C@H]2c3ccccc3C[C@@H]2NC(=O)c2ccc3c(ccn3C)c2)C1 | 262

Same assay, conditions: read-out: pEC50 (converted)

Structure (SMILES) | EC50 [nM]
CN1CCC[C@@H]1CC(=O)N[C@H]1c2ccccc2C[C@@H]1NC(=O)c1ccc2c(ccn2C)c1 | > 794

Tested on: not listed separately
Test: 1-octanol/aqueous buffer distribution coefficient, log D of compound at pH 7.4
Format: physicochemical
Details: 1-octanol/aqueous buffer, read-out: logD

Structure (SMILES) | logD
CN1CCC[C@H]1CC(=O)N[C@H]1c2ccccc2C[C@@H]1NC(=O)c1ccc2c(ccn2C)c1 | 1.7
Nc1ccncc1C(=O)N[C@H]1c2ccccc2C[C@@H]1NC(=O)c1cc2ccccc2[nH]1 | 2.4
CN(C)CCNC(=O)[C@@H]1c2ccccc2C[C@H]1NC(=O)c1cc2ccccc2[nH]1 | 2.3
CN1CCC[C@@H]1CC(=O)N[C@H]1c2ccccc2C[C@@H]1NC(=O)c1ccc2c(ccn2C)c1 | 1.8
Nc1ccncc1C(=O)N[C@H]1c2ccccc2C[C@@H]1NC(=O)c1nc2cc(F)c(F)cc2[nH]1 | 2.4
CN1CC[C@H](C(=O)N[C@H]2c3ccccc3C[C@@H]2NC(=O)c2ccc3c(ccn3C)c2)C1 | 1.4
CN1CC[C@@H](C(=O)N[C@H]2c3ccccc3C[C@@H]2NC(=O)c2ccc3c(ccn3C)c2)C1 | 1.4
CN1CCCO[C@H](C(=O)N[C@H]2c3ccccc3C[C@@H]2NC(=O)c2ccc3c(ccn3C)c2)C1 | 2.3
CN1CCCCC(C(=O)N[C@H]2c3ccccc3C[C@@H]2NC(=O)c2ccc3c(ccn3C)c2)C1 (stereo in doubt; 27) | 2.1
Cc1ccc2[nH]c(C(=O)N[C@H]3Cc4ccccc4[C@@H]3NC(=O)[C@@H]3CN(C)CCO3)cc2c1 | 3.7
N#Cc1ccc2[nH]c(C(=O)N[C@H]3Cc4ccccc4[C@@H]3NC(=O)c3cnccc3N)cc2c1 | 2.1
Cn1c(C(=O)N[C@H]2Cc3ccccc3[C@@H]2NC(=O)c2cnccc2N)cc2ccccc21 | 4.1
Nc1ccncc1C(=O)N[C@H]1c2ccccc2C[C@@H]1NC(=O)c1cc2c(F)cc(F)cc2[nH]1 | 3.1
CN1CCCO[C@@H](C(=O)N[C@H]2c3ccccc3C[C@@H]2NC(=O)c2ccc3c(ccn3C)c2)C1 | 2.3

Molecular target: Voltage-gated inwardly rectifying potassium channel KCNH2 (Homo sapiens, UniProt Q12809)
Sequence (Q12809 whole entry): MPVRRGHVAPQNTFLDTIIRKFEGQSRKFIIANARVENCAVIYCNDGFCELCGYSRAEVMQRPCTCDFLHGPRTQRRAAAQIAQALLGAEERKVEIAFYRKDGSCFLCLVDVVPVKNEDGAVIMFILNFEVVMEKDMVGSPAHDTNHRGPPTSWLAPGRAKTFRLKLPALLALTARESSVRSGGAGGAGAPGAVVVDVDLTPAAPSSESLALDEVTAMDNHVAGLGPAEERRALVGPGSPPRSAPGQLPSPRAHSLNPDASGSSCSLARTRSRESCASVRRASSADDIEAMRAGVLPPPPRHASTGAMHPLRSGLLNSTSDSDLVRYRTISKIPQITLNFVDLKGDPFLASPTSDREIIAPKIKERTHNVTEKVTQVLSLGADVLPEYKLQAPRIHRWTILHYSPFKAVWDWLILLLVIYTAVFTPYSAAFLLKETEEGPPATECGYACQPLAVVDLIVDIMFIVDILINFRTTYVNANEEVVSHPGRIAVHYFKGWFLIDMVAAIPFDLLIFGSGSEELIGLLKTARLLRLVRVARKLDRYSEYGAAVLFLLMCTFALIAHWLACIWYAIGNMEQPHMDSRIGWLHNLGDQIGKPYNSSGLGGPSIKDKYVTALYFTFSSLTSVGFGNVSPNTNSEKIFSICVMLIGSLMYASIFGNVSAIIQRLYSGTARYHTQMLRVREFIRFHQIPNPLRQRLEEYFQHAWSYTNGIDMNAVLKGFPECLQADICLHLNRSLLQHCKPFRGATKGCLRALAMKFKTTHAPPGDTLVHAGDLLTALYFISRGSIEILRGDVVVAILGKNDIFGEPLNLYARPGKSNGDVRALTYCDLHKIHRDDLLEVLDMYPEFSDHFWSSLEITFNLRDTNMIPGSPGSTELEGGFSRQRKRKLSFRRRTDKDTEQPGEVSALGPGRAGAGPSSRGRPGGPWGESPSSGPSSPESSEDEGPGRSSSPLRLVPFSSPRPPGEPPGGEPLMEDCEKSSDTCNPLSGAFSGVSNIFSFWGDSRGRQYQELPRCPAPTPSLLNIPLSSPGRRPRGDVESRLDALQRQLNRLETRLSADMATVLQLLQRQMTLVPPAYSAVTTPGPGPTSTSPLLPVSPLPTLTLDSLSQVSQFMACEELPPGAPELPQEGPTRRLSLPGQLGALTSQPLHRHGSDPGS
Test: Inhibition of human ERG expressed in CHO cells
Format: cell-based
Details: not given
Summary of the method: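 hERG currents recorded from CHO cells expressing hERG.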

Structure (SMILES) | IC50 [nM]
CN(C)CCNC(=O)[C@@H]1c2ccccc2C[C@H]1NC(=O)c1cc2ccccc2[nH]1 | 12600
Cc1ccc2[nH]c(C(=O)N[C@@H]3Cc4ccccc4[C@H]3NC(=O)CCN(C)C)cc2c1 | 2510
Cc1ccc2[nH]c(C(=O)N[C@H]3Cc4ccccc4[C@H]3NC(=O)CCN(C)C)cc2c1 | 25100
O=C(N[C@H]1Cc2ccccc2[C@@H]1NC(=O)[C@H]1CCNC1)c1cc2cc(F)ccc2[nH]1 | > 10000
Cc1ccc2[nH]c(C(=O)N[C@@H]3Cc4ccccc4[C@@H]3NC(=O)CCN(C)C)cc2c1 | 6310

Tested on: not listed separately
Test: Intrinsic clearance in human liver microsomes
Format: ADME, microsome
Details: read-out: CLH

Structure (SMILES) | microsomal CLint [µL/min/mg]
CN(C)CCNC(=O)[C@@H]1c2ccccc2C[C@H]1NC(=O)c1cc2ccccc2[nH]1 | 3

Tested on: not listed separately
Test: Clearance in Beagle dog at 1 mg/kg, iv or 2 mg/kg, po after 24 hrs by LC-MS/MS analysis
Format: ADME, organism-based, Canis lupus familiaris
Details: in vivo
Summary of the method: (§1)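 Male/female beagles (2–5 y, 12–15 kg) were fasted overnight. IV: about 1 mg/Kg as a 15-min infusion to two animals, in 5% DMSO/95% SBE-β-CD (30% w/v) adjusted to pH 7.5. PO: about 2 mg/Kg by gavage, in the same vehicle or 0.5% HPMC/0.1% Tween 80 suspension. Jugular blood was drawn 0.03–24 h (IV) or 0.17–24 h (PO). K2-EDTA plasma analysed by LC-MS/MS.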

Structure (SMILES) | clearance [mL/min/kg]
Cc1ccc2[nH]c(C(=O)N[C@H]3Cc4ccccc4[C@@H]3NC(=O)[C@@H]3CN(C)CCO3)cc2c1 | 28

Tested on: not listed separately
Test: Volume of distribution in Beagle dog at 1 mg/kg, iv or 2 mg/kg, po after 24 hrs by LC-MS/MS analysis
Format: ADME, organism-based, Canis lupus familiaris
Details: in vivo
Summary of the method: as §1

Structure (SMILES) | Vd [L/kg]
Cc1ccc2[nH]c(C(=O)N[C@H]3Cc4ccccc4[C@@H]3NC(=O)[C@@H]3CN(C)CCO3)cc2c1 | 2.1

Tested on: not listed separately
Test: Half life in Beagle dog at 2 mg/kg, po after 24 hrs by LC-MS/MS analysis
Format: ADME, organism-based, Canis lupus familiaris
Details: in vivo
Summary of the method: as §1

Structure (SMILES) | half-life [h]
Cc1ccc2[nH]c(C(=O)N[C@H]3Cc4ccccc4[C@@H]3NC(=O)[C@@H]3CN(C)CCO3)cc2c1 | 1.2

Tested on: not listed separately
Test: Oral bioavailability in Beagle dog at 2 mg/kg after 24 hrs by LC-MS/MS analysis
Format: ADME, organism-based, Canis lupus familiaris
Details: in vivo
Summary of the method: as §1

Structure (SMILES) | bioavailability [%]
Cc1ccc2[nH]c(C(=O)N[C@H]3Cc4ccccc4[C@@H]3NC(=O)[C@@H]3CN(C)CCO3)cc2c1 | 39

Tested on: not listed separately
Test: Apparent permeability across apical to basolateral side in human Caco2 cells at pH 7.4
Format: ADME, cell-based
Details: Caco-2, pH 7.4

Structure (SMILES) | Papp A→B [×10⁻⁶ cm/s]
Cc1ccc2[nH]c(C(=O)N[C@H]3Cc4ccccc4[C@@H]3NC(=O)[C@@H]3CN(C)CCO3)cc2c1 | 15.3

Tested on: not listed separately
Test: Apparent permeability across basolateral to apical side in human Caco2 cells at pH 7.4
Format: ADME, cell-based
Details: Caco-2, pH 7.4

Structure (SMILES) | Papp B→A [×10⁻⁶ cm/s]
Cc1ccc2[nH]c(C(=O)N[C@H]3Cc4ccccc4[C@@H]3NC(=O)[C@@H]3CN(C)CCO3)cc2c1 | 7.5

Tested on: not listed separately
Test: Efflux ratio of apparent permeability across basolateral to apical over apical to basolateral side in human Caco2 cells
Format: ADME, cell-based
Details: Caco-2
Summary of the method: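 Caco-2 monolayers; Papp measured in both directions at pH 7.4 (units 1E-6 cm/s). Efflux ratio taken as Papp basolateral-to-apical divided by Papp apical-to-basolateral.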

Structure (SMILES) | efflux ratio
Cc1ccc2[nH]c(C(=O)N[C@H]3Cc4ccccc4[C@@H]3NC(=O)[C@@H]3CN(C)CCO3)cc2c1 | 0.5

Tested on: not listed separately
Test: Apparent intrinsic permeability across apical to basolateral side in human Caco2 cells at pH 6.5
Format: ADME, cell-based
Details: Caco-2, pH 6.5

Structure (SMILES) | Papp A→B [×10⁻⁶ cm/s]
Cc1ccc2[nH]c(C(=O)N[C@H]3Cc4ccccc4[C@@H]3NC(=O)[C@@H]3CN(C)CCO3)cc2c1 | 44.4

Tested on: not listed separately
Test: Ratio of unbound drug level in brain to plasma in Beagle dog at 1 mg/kg, iv or 2 mg/kg, po after 24 hrs by LC-MS/MS analysis
Format: ADME, organism-based, Canis lupus familiaris
Details: read-out: K(p,uu,brain)

Structure (SMILES) | Kp uu at 24 h
Cc1ccc2[nH]c(C(=O)N[C@H]3Cc4ccccc4[C@@H]3NC(=O)[C@@H]3CN(C)CCO3)cc2c1 | 0.292

Tested on: Canis familiaris
Test: Increase in plasma IGF1 level in Beagle dog at 4 mg/kg, po measured after 4 to 7 hrs post dose by ELIS
Format: functional, organism-based
Details: Canis lupus familiaris
Summary of the method: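 Dog blood taken before dosing and at 15, 30, 45 min and 1, 2, 4, 7, 12, 24 h post dose into K2EDTA tubes. Centrifuged at 4°C; plasma frozen below -80°C until IGF-1 analysis.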

Structure (SMILES) | Activity
Cc1ccc2[nH]c(C(=O)N[C@H]3Cc4ccccc4[C@@H]3NC(=O)[C@@H]3CN(C)CCO3)cc2c1 | Active
